Autophagy mod: autophagy modulation, high-content screen. calls only at 10 µM (by protocol). MEF GFP-LC3 puncta imaging; test concentration mostly 10 µM. actives 0.98% (n = 190,000);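 active means percentage of spot-positive cells more than 3 SD above its plate mean, without a fluorescence outlier flag or 80% toxicity; inconclusive means no clear call, values can overlap the other calls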;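 further: spot-positive cell cutoff set from DMSO-treated cells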
Wee1 stabilizer: human Wee1 degradation inhibition, primary screen. P30291. HeLa Luc-Wee1K328M stability, luciferase luminescence; 100% = proteasome inhibitor MG132 effect. reporter increase, % at 5 µM. actives 1.2% (n = 220,000). AID 1321;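 active means activation above the mean of all tested compounds plus 3 SD, set per screening run, cut at about 8.8% in these data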;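 further: cells exposed to compound for 20 h before luminescence read; 0% = DMSO alone and 100% = MG132 at 30 µM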
Target sequence (P30291 whole entry K328M): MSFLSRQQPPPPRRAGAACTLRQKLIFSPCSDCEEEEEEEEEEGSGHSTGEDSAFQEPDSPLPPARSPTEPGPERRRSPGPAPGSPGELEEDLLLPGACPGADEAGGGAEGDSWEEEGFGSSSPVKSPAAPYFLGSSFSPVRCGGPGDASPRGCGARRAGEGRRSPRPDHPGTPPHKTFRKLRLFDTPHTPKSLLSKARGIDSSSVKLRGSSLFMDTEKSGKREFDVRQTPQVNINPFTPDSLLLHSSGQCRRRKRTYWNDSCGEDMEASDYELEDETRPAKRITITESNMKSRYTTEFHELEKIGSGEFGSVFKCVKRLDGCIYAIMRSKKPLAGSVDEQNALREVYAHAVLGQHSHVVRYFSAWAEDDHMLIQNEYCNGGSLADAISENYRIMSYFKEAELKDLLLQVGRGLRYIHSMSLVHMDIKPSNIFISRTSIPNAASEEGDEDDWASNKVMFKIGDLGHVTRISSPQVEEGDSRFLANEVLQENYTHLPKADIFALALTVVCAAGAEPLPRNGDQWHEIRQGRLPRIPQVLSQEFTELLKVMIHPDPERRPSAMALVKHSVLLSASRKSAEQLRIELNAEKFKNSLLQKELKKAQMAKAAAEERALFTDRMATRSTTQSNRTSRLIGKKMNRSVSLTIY
Insulin prom up: MIN6 insulin promoter up-regulation | MIN6 insulin promoter-GFP reporter, high-content imaging; hits give high values | z-score at 5 µM | actives 0.3% (n = 190,000) | AID 1625;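 active means z-score above 3 at 5 µM with at least 500 cells counted in the well; inconclusive means wells under 500 cells, flagged as cytotoxic or low count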
MT stabilize HCS: microtubule stabilization, imaging screen; HeLa tubulin immunostaining HCS, 24 h; share of cells brighter than vehicle mean+2SD; % tubulin-high responders, % at 10 µM; actives 0.83% (n = 200,000);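 active means plate Z-score above 3 for both tubulin-high and condensed-nucleus cell shares, with cell loss under 80%, at 10 µM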;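 further: anti alpha tubulin signal scored within the nucleus-defined area of each cell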
bCat nuc transl: alters nuclear translocation of beta-catenin in HeLa cells; actives 0.3% (n = 190,000); immunofluorescence imaging; nuclear translocation activity, % at 5 µM; AID 1665;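 active means nuclear translocation activity above 50% at 5 µM, with a well cell count of 50 or more; inconclusive means wells under 50 cells across six images, flagged as toxic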;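 further: per-cell ratio of nuclear to cytoplasmic median beta-catenin stain intensity; plate controls were DMSO negative control for no effect and GSK-3 inhibitor IX positive control for full effect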
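System: HeLa cells, endogenous beta-catenin; compound dosing: 5 µM primary single dose, 0.1% DMSO, 0.02–20 µM confirmation series; incubation: 24 h compound exposure at 37°C, 5% CO2; signal: beta-catenin immunofluorescence imaging with DAPI; evaluation: % activation, nuclear-to-cytoplasmic median beta-catenin signal ratio per cell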
* hit, by the source's call; i = inactive; ? = inconclusive; . = not tested or not shown; + = active, no number; ! = a repeat was not active. Shown are actives, neighbours in structure and some others; about 2.9% of the full set was active somewhere.

SMILES	Autophagy mod	Wee1 stabilizer	Insulin prom up	MT stabilize HCS	bCat nuc transl
O=C(Nc1ccc2c(c1)OCO2)C1CCN(C(=O)c2ccc(Br)cc2)CC1	i	-0.8	-0.15	2.6	-0.2
CN(c1ccccc1)S(=O)(=O)c1cccc(C(=O)Nc2nn[nH]n2)c1	.	-1.5	-0.38	.	-1.8
COc1cc(C2C(C#N)=C(N)N(c3ccc(F)cc3)C3=C2S(=O)(=O)CC3)ccc1O (stereo not given)	i	9.6*	0.29	5.0	0.2
O=C(Nc1ccc(F)cc1F)c1csc(-c2ccncc2)n1	i	-0.7	0.28	1.5	-4.9
c1ccc(-c2ccccc2OCCCCN2CCCCCC2)cc1	i	-3.3	-1.65	3.7	-3.6
COc1ccc(C2(O)CC3CCC(C2)N3c2cc(C)nc(-c3ccccc3)n2)cc1 (stereo not given)	i	1.2	-1.54	9.3	3.3
COc1ccccc1CN1CCNC(=O)C1CC(=O)NCc1cn(C)nc1C (stereo not given)	i	0.0	.	1.6	-0.1
O=C(NCc1cccs1)C(=O)NCC(c1ccco1)N1CCN(c2ccc(F)cc2)CC1 (stereo not given)	i	-1.3	-0.03	1.5	0.6
O=C(Nc1ccc2c(c1)nc1n2CCSC1)c1ccco1	+	0.1	-0.68	6.8	1.5
COc1ccc(C2C=C(c3cccs3)Nc3nc(CCCO)nn32)cc1 (stereo not given)	i	-0.4	5.85*	5.6	1.1
Oc1ccc2ccccc2c1N=Nc1ccc(F)cc1	.	22.1*!	-0.85	.	-0.1
Cc1cc(N2CCN(S(=O)(=O)c3ccc4ccccc4c3)CC2)n2ncnc2n1	+	-3.7	-0.08	.	0.1
COC(=O)CSc1ncnc2c(C)csc12	.	-0.3	0.07	.	0.2
CCn1c(SCc2nc3ccccc3[nH]2)nnc1-c1cccs1	+	0.2	1.78	4.8	-3.3
CCCNC(=O)Cn1c(-c2ccc(F)cc2)cc(C(=O)OCC)c1C	+	5.8	.	2.3	.
c1ccc(-c2cc(-c3nnc4n3N=C(c3ccc5ccccc5c3)CS4)[nH]n2)cc1	i	1.6	-1.93	20.7*	-0.3
COc1ccc(SCCC(=O)NCc2ccncc2)cc1	.	0.9	0.11	.	0.9
CCN1/C(=C/c2cc[n+](CCCS(=O)(=O)[O-])c3ccccc23)Sc2ccccc21	i	2.8	6.08*	10.7	-1.9
Cc1ccc(N2CCN(C(=O)c3cccc([N+](=O)[O-])c3)CC2)cc1Cl	i	-0.9	-0.65	5.8	-2.6
COc1ccc(NC(=S)N(CCCN2CCOCC2)C(C)c2cc3cccc(OC)c3o2)cc1 (stereo not given)	i	1.4	.	2.9	-2.1
COc1ccc(NC(=O)CN(c2ccc([N+](=O)[O-])cc2)S(=O)(=O)c2ccccc2)cc1	i	0.1	1.12	14.2*	2.6
O=C(O)c1cn(Cc2ccccc2)nc1-c1cccnc1	i	4.6	0.04	1.1	1.1
COC(=O)c1nnn(-c2nonc2N)c1CSc1nnc(N)s1	i	-1.8	0.38	1.4	1.4
Cc1ccc2n(n1)c(=O)c(Cc1ccccc1)c([O-])[n+]2-c1ccccc1	i	0.2	-0.42	5.6	-5.0
CCCCNc1cc(=O)oc2ccccc12	i	-2.5	-0.28	2.3	-1.7
SMILES	Autophagy mod	Wee1 stabilizer	Insulin prom up	MT stabilize HCS	bCat nuc transl
Cc1cccn2cc(-c3ccc(S(=O)(=O)N4CCCCC4)cc3)nc12	+	-1.6	-0.82	2.3	2.4
CCN(CC)c1ccc(/C=C(/C#N)c2nc3ccccc3[nH]2)c(OC(C)C)c1	+	-3.3	.	60.3*	.
COc1c2ccccc2c(OC)c2ccccc12	+	5.5	0.09	1.3	1.3
CC1CCN(CCCNC(=O)c2ccc(CSCc3cccc(Cl)c3)o2)CC1	+	2.5	-0.74	2.3	.
CCC(C)n1c(NC(=O)c2ccccc2)c(C#N)c2nc3ccccc3nc21 (stereo not given)	+	-1.0	.	7.3	.
CCCOC1CCCN(C(=O)CCc2nnc(CCCCc3ccccc3)o2)C1 (stereo not given)	i	-1.4	0.39	3.9	3.2
NC(=O)c1sc(-c2ccsc2)cc1NS(=O)(=O)c1ccc(C(F)(F)F)cc1	.	0.1	0.13	.	-0.5
O=C(Nc1ccccc1C(=O)Nc1nncs1)c1ccccc1	.	-0.7	0.37	.	-0.5
COc1ccccc1C1C2=C(N=C3SCC(=O)N31)c1ccccc1CC2 (stereo not given)	i	0.1	0.21	0.6	-4.8
COc1ccc(CC(=O)Nc2nc(-c3cccc([N+](=O)[O-])c3)cs2)cc1	i	10.4*	0.07	4.6	.
CCCOc1cccc(NC(=O)OC2CCN(C)CC2)c1	i	-0.8	0.31	3.9	1.4
Cc1ccc(NCc2ccccc2O)cc1C	i	10.0*	0.72	2.5	0.3
CCn1c(=O)c(=O)[nH]c2cc(C(=O)NC3CCCc4ccccc43)ccc21 (stereo not given)	i	3.1	0.64	28.6*	-3.5
Cc1cc(C(=O)N2CCN(c3ncccn3)CC2)nn1C	.	0.4	.	.	0.1
COC(=O)C1=C(N)Oc2cc(C)n(CC3CCCO3)c(=O)c2C1c1ccccc1OC (stereo not given)	i	1.8	-0.18	0.7	0.1
COc1ccc2c(c1)CC/C(=C/c1cc(OC)c(OC)c(OC)c1)C2=O	i	-2.0	2.07	4.1	-0.3
O=C(NNc1cccc(Cl)n1)c1cccnc1Cl	i	1.6	0.09	3.8	-3.2
CCC(Sc1nc2cc3c(cc2c(=O)n1Cc1ccco1)OCO3)C(=O)Nc1cccc(OC)c1 (stereo not given)	+	-0.2	0.13	6.6	1.8
CCN1CCCC1CNc1ncnc2c1[nH]c1ccc(Cl)cc12 (stereo not given)	+	1.7	-2.31	5.8	1.5
Cc1ccc(C(C)C)c(OCC(=O)N/N=C/C2CCCCC2)c1	i	9.2*	0.37	3.4	-1.1
COc1cccc(/C=N/Nc2nccnc2Cl)c1O	+	-3.6	-3.45	4.7	2.0
CCC(C)NC(=O)CSc1nc2cc3c(cc2c(=O)n1Cc1ccco1)OCO3 (stereo not given)	i	-0.1	0.1	2.4	0.3
COc1ccc(-c2csc(NC(=O)C3CCCCN3S(=O)(=O)c3ccccc3)n2)cc1 (stereo not given)	i	10.0*	-1.73	3.6	2.3
CCOC(=O)N1CCc2c(sc(NC(=O)CN3CCOCC3)c2C(=O)Nc2ccccc2)C1	+	-1.5	0.04	1.6	1.8
Cc1ccccc1NC(=O)CSc1nc2cc3c(cc2cc1C)CCC3	i	4.4	.	35.7*	.
CCOc1cc(CNc2ccc3c(c2)OCCO3)cc(Br)c1OC	i	1.2	-1.63	14.4	142.7*
O=[N+]([O-])c1ccc(N=Nc2ccc(O)cc2O)cc1	i	2.4	-0.35	22.0*	.
COc1ccc2nc(N/C(N)=N/C(=S)Nc3c(C)cccc3C)nc(C)c2c1	+	-0.5	-0.21	3.3	-0.5
COc1ccc(N(CCCN2C(=O)c3cccc4cccc(c34)C2=O)C(=O)c2ccncc2)cc1	i	1.9	-0.72	2.3	0.5

Screens (PubChem)
